How the values were obtained:
[1] = system: Human immunodeficiency virus 1; test: Antiviral activity against HIV-1 harboring NNTRI-resistant reverse transcriptase Y188L mutant infected in human MT4 cells assessed as inhibition of virus-induced cytopathic effect by MTT method; assay type: functional, organism-based; details: Human immunodeficiency virus 1, MT4
In short: (§1)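 MT-4 lymphoid cells infected with HIV-1 carrying RT K103N, Y181C or Y188L, with a range of drug concentrations present. Viable cells counted by MTT colorimetric assay at day 5 post-infection. […] Highest concentration tested was limited by precipitation in culture medium. Means of at least two experiments.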

[2] = Cytotoxicity against human MT4 cells assessed as induction of cell death by MTT method; assay type: cell-based
In short: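 Mock-infected MT-4 cells exposed to a range of drug concentrations. Viability read by MTT colorimetry at day 5. […] Top concentration was limited where compound precipitated in the culture medium. Means of at least two experiments.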

[3] = system: Human immunodeficiency virus 1; test: Antiviral activity against HIV-1 harboring NNTRI-resistant reverse transcriptase Y181C mutant infected in human MT4 cells assessed as inhibition of virus-induced cytopathic effect by MTT method; assay type: functional, organism-based; details: Human immunodeficiency virus 1, MT4; in short: as §1
[4] = system: Human immunodeficiency virus 1; test: Antiviral activity against wild type HIV-1 NL4-3 infected in human MT4 cells assessed as inhibition of virus-induced cytopathic effect by MTT method; assay type: functional, organism-based; details: Human immunodeficiency virus 1, NL4-3, MT4
In short: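 MT-4 lymphoid cells infected with wild-type HIV-1 NL4-3 while exposed to a range of drug concentrations. Viable cells counted by tetrazolium (MTT) colorimetry at day 5 post-infection. Means of at least two experiments.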

[5] = system: Human immunodeficiency virus 1; test: Antiviral activity against HIV-1 harboring NNTRI-resistant reverse transcriptase K103N mutant infected in human MT4 cells assessed as inhibition of virus-induced cytopathic effect by MTT method; assay type: functional, organism-based; details: Human immunodeficiency virus 1, MT4
[6] = Selectivity index, ratio of CC50 for human MT4 cells to EC50 for wild type HIV-1 NL4-3 infected in human MT4 cells; assay type: toxicity, cell-based; details: read-out: Ratio CC50/EC50
In short: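 Ratio of CC50 to EC50, both from MTT readings in MT-4 cells at day 5. CC50 was taken in mock-infected cells and EC50 in cells infected with wild-type NL4-3. Values are means of at least two experiments.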

[7] = system: Human immunodeficiency virus 1; test: Fold resistance, ratio of EC50 for HIV-1 harboring NNTRI-resistant reverse transcriptase Y181C mutant infected in human MT4 cells to EC50 for wild type HIV-1 NL4-3 infected in human MT4 cells; assay type: functional
In short: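 MT-4 cells infected with HIV-1 mutant (K103N or Y181C) or wild-type NL4-3, with drug present. […] Fold resistance is the mutant EC50 divided by the wild-type NL4-3 EC50. EC50 values are means of at least two experiments.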

[8] = system: Human immunodeficiency virus 1; test: Fold resistance, ratio of EC50 for HIV-1 harboring NNTRI-resistant reverse transcriptase K103N mutant infected in human MT4 cells to EC50 for wild type HIV-1 NL4-3 infected in human MT4 cells; assay type: functional
[9] = system: Human immunodeficiency virus type 1 reverse transcriptase (Human immunodeficiency virus 1), Q72547 [K103N]
[10] = target: Human immunodeficiency virus type 1 reverse transcriptase (Human immunodeficiency virus 1) (UniProt Q72547)
[11] = system: Human immunodeficiency virus type 1 reverse transcriptase (Human immunodeficiency virus 1), Q72547 [L100I]

Row | Structure (SMILES) | EC50 [1] [nM] | CC50 [2] [nM] | EC50 [3] [nM] | EC50 [4] [nM] | EC50 [5] [nM] | selectivity ratio [6] | Ratio EC50 [7] | Ratio EC50 [8] | ID50 [9] [nM] | ID50 [10] [nM] | ID50 [11] [nM] | pID50 [10]
1 | Cc1ccnc2c1NC(=O)c1cccnc1N2C1CC1 [NEVIRAPINE] | > 7000 | > 7000 | > 7000 |  |  |  |  |  |  |  |  | 
2 | CCC(C)Sc1nc(C(C)c2c(F)cccc2Cl)c(C)c(=O)[nH]1 (racemic) | > 1500 | > 1500 | 390 | 0.3 | 320 |  |  |  |  |  |  | 
3 | Cc1c(C(C)c2c(F)cccc2Cl)nc(SC(C)C)[nH]c1=O (racemic) | 3400 | > 15000 | 250 | 0.04 | 140 |  |  |  |  |  |  | 
4 | CCC(C)Sc1nc(Cc2c(F)cccc2Cl)c(C)c(=O)[nH]1 (stereo not drawn) | > 73000 | > 73000 | 5200 | 47 | 5400 | > 1550 | 111 | 115 |  |  |  | 
5 | Cc1c(C(C)c2c(F)cccc2F)nc(SC(C)C)[nH]c1=O (racemic) |  | > 3000 |  |  |  | > 3000 |  |  |  |  |  | 
6 | CCCCSc1nc(C(C)c2c(F)cccc2Cl)c(CC)c(=O)[nH]1 (racemic) | > 3000 | > 3000 | > 3000 | 64 | > 3000 | > 47 |  |  | 2300 | 22 | 330 | 
7 | Cc1c([C@@H](C)c2c(F)cccc2F)nc(SC2CCCC2)[nH]c1=O |  |  |  |  |  |  |  |  |  |  |  | 6
8 | CCC(c1nc(SC(C)C)[nH]c(=O)c1C)c1c(F)cccc1Cl (racemic) | > 3000 | > 3000 | > 3000 | 84 | > 3000 | > 36 |  |  | 420 | 6 | 120 | 
9 | Cc1c([C@H](C)c2c(F)cccc2F)nc(SC2CCCC2)[nH]c1=O |  |  |  |  |  |  |  |  |  |  |  | 8.1
10 | CCc1c(C(C)c2c(F)cccc2Cl)nc(SC2CCCC2)[nH]c1=O (racemic) | > 3000 | > 3000 | > 3000 | > 3000 | > 3000 |  |  |  | 1800 | 24 | 530 | 
11 | CCCCSc1nc(Cc2c(F)cccc2Cl)c(C)c(=O)[nH]1 | > 73000 | > 73000 | 2300 | 110 | 20000 | > 664 | 21 | 182 |  |  |  | 
12 | CCCSc1nc(C(C)c2c(F)cccc2Cl)c(CC)c(=O)[nH]1 (racemic) | > 3000 | > 3000 | > 3000 | 28 | > 3000 | > 107 |  |  | 2600 | 10 | 230 | 
13 | Cc1c([C@H](C)c2c(F)cccc2Cl)nc(SC(C)C)[nH]c1=O | 350 | > 23500 | 150 | 0.03 | 10 |  |  |  |  |  |  | 
14 | CCCCSc1nc(C(CC)c2c(F)cccc2F)c(C)c(=O)[nH]1 (racemic) | > 3000 | > 3000 | > 3000 | 23 | > 3000 | > 130 |  |  | 280 | 3 | 230 | 
15 | CCc1c(C(C)c2c(F)cccc2F)nc(SC(C)C)[nH]c1=O (racemic) | > 3000 | > 3000 | > 3000 | 89 | > 3000 | > 34 |  |  | 830 | 12 | 27200 | 
16 | CCCCSc1nc(C(CC)c2c(F)cccc2Cl)c(C)c(=O)[nH]1 (racemic) | > 3000 | > 3000 | > 3000 | 110 | > 3000 | > 27 |  |  | 1000 | 3 | 260 | 
17 | O=C1Nc2ccc(Cl)cc2[C@@](C#CC2CC2)(C(F)(F)F)O1 [EFAVIRENZ] | 1970 | > 3000 | 13 |  |  |  |  |  |  |  |  | 
